Measurements: ChEMBL document CHEMBL5532695, “4-Trifluoromethyl bithiazoles as broad-spectrum antimicrobial agents for virus-related bacterial infections or co-infections” (RSC Med Chem, 2024)

Assays:
[1] = test system: Staphylococcus epidermidis; assay: Antibacterial activity against linezolid-resistant Staphylococcus epidermidis SI-1266 assessed as reduction in microbial growth measured after 18 hrs by CLSI based broth microdilution method; assay type: functional
Summary of the method: (§1)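 Gram-positive clinical isolates; compounds dissolved in DMSO (50 mg mL−1 stock) and diluted in medium; MIC by CLSI broth microdilution in Mueller–Hinton medium, inoculum 5 × 10^4 CFU per well, read after 18 h at 35 ± 2 °C; triplicate.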

[2] = test system: rhinovirus A16; assay: microbe, parasite or virus in culture; conditions: Rhinovirus A, HeLa, 48 h
[3] = test system: Staphylococcus haemolyticus; assay: Bactericidal activity against oxacillin-resistant Staphylococcus haemolyticus SI-6/2011 assessed as reduction in microbial growth measured after 18 hrs by CLSI based broth microdilution method; assay type: functional
[4] = test system: Enterococcus faecium; assay: Bactericidal activity against Vancomycin resistant Enterococcus faecium SI-3856B assessed as reduction in microbial growth measured after 18 hrs by CLSI based broth microdilution method; assay type: functional
[5] = test system: Bacillus subtilis; assay: Bactericidal activity against Bacillus subtilis ATCC 6633 assessed as reduction in microbial growth measured after 18 hrs by CLSI based broth microdilution method; assay type: functional
Summary of the method: (§2)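 MBC by CLSI broth microdilution in Mueller–Hinton medium, triplicate. Inoculum 5 × 10^4 CFU per well. Read after 18 h at 35 ± 2 °C.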

[6] = test system: Klebsiella pneumoniae; assay: Synergistic antibacterial activity against Klebsiella pneumoniae ATCC 13833 incubated for 18 to 24 hrs in presence of colistin by broth microdilution method; assay type: functional; conditions: time 18-24 hrs
[7] = test system: Staphylococcus aureus; assay: Antibacterial activity against Staphylococcus aureus ATCC 25923 assessed as reduction in microbial growth measured after 18 hrs by CLSI based broth microdilution method; assay type: functional
Summary of the method: (§3)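 MIC by CLSI broth microdilution in Mueller–Hinton medium, triplicate. Inoculum 5 × 10^4 CFU per well. Compounds taken up in DMSO (50 mg mL−1 stock) and diluted in medium. Read after 18 h at 35 ± 2 °C.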

[8] = test system: Staphylococcus aureus; assay: Bactericidal activity against methicillin-resistant Staphylococcus aureus ATCC 43300 assessed as reduction in microbial growth measured after 18 hrs by CLSI based broth microdilution method; assay type: functional
[9] = test system: Zika virus; conditions: vero e6
[10] = test system: Pseudomonas aeruginosa; assay: Synergistic antibacterial activity against Pseudomonas aeruginosa ATCC 27853 incubated for 18 to 24 hrs in presence of colistin by broth microdilution method; assay type: functional; conditions: time 18-24 hrs
[11] = test system: Staphylococcus haemolyticus; assay: Antibacterial activity against oxacillin-resistant Staphylococcus haemolyticus SI-6/2011 assessed as reduction in microbial growth measured after 18 hrs by CLSI based broth microdilution method; assay type: functional; summary of the method: as §1
[12] = test system: Staphylococcus warneri; assay: Antibacterial activity against oxacillin-resistant Staphylococcus warneri SI-5/2011 assessed as reduction in microbial growth measured after 18 hrs by CLSI based broth microdilution method; assay type: functional; summary of the method: as §1
[13] = test system: Escherichia coli; assay: Synergistic antibacterial activity against Escherichia coli CCUGT incubated for 18 to 24 hrs in presence of colistin by broth microdilution method; assay type: functional; conditions: time 18-24 hrs
[14] = test system: Bacillus subtilis; assay: Antibacterial activity against Bacillus subtilis ATCC 6633 assessed as reduction in microbial growth measured after 18 hrs by CLSI based broth microdilution method; assay type: functional; summary of the method: as §3
[15] = test system: Enterococcus faecium; assay: Antibacterial activity against Vancomycin/teicoplanin resistant Enterococcus faecium SI-759 assessed as reduction in microbial growth measured after 18 hrs by CLSI based broth microdilution method; assay type: functional; summary of the method: as §1
[16] = test system: enterovirus D68; assay: microbe, parasite or virus in culture; conditions: Enterovirus D, HeLa, 48 h
[17] = test system: Staphylococcus aureus; assay: Antibacterial activity against methicillin-resistant Staphylococcus aureus ATCC 43300 assessed as reduction in microbial growth measured after 18 hrs by CLSI based broth microdilution method; assay type: functional; summary of the method: as §1
[18] = test system: Acinetobacter baumannii; assay: Synergistic antibacterial activity against Acinetobacter baumannii ATCC 17978 incubated for 18 to 24 hrs in presence of colistin by broth microdilution method; assay type: functional; conditions: time 18-24 hrs
[19] = test system: Streptococcus pyogenes; assay: Antibacterial activity against Streptococcus pyogenes ATCC 12344 assessed as reduction in microbial growth measured after 18 hrs by CLSI based broth microdilution method; assay type: functional; summary of the method: as §3
[20] = test system: Streptococcus pyogenes; assay: Bactericidal activity against Streptococcus pyogenes ATCC 12344 assessed as reduction in microbial growth measured after 18 hrs by CLSI based broth microdilution method; assay type: functional; summary of the method: as §2
[21] = test system: Staphylococcus warneri; assay: Bactericidal activity against oxacillin-resistant Staphylococcus warneri SI-5/2011 assessed as reduction in microbial growth measured after 18 hrs by CLSI based broth microdilution method; assay type: functional
[22] = test system: Enterococcus faecalis; assay: Bactericidal activity against Enterococcus faecalis ATCC 29212 assessed as reduction in microbial growth measured after 18 hrs by CLSI based broth microdilution method; assay type: functional; summary of the method: as §2
[23] = test system: Enterococcus faecium; assay: Antibacterial activity against Vancomycin resistant Enterococcus faecium SI-1831 assessed as reduction in microbial growth measured after 18 hrs by CLSI based broth microdilution method; assay type: functional; summary of the method: as §1
[24] = test system: Staphylococcus epidermidis; assay: Bactericidal activity against linezolid-resistant Staphylococcus epidermidis SI-1266 assessed as reduction in microbial growth measured after 18 hrs by CLSI based broth microdilution method; assay type: functional
[25] = test system: Enterococcus faecalis; assay: Antibacterial activity against Enterococcus faecalis ATCC 29212 assessed as reduction in microbial growth measured after 18 hrs by CLSI based broth microdilution method; assay type: functional; summary of the method: as §3
[26] = Cytotoxicity against human HeLa cells assessed as reduction in cell viability by MTT assay; assay type: toxicity, cell-based
Summary of the method: (§4)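 MTT viability on HeLa or VeroE6 cells, run in parallel with the antiviral assays. CC50 from variable-slope sigmoidal dose–response regression.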

[27] = Cytotoxicity against african green monkey Vero E6 cells assessed as reduction in cell viability by MTT assay; assay type: toxicity, cell-based; conditions: chlorocebus sabaeus, Vero E6 cells (Vero C1008); summary of the method: as §4
[28] = test system: Enterococcus faecium; assay: Bactericidal activity against Vancomycin/teicoplanin resistant Enterococcus faecium SI-759 assessed as reduction in microbial growth measured after 18 hrs by CLSI based broth microdilution method; assay type: functional
[29] = test system: Enterococcus faecium; assay: Bactericidal activity against Vancomycin resistant Enterococcus faecium SI-1831 assessed as reduction in microbial growth measured after 18 hrs by CLSI based broth microdilution method; assay type: functional
[30] = test system: Enterococcus faecium; assay: Antibacterial activity against Vancomycin resistant Enterococcus faecium SI-3856B assessed as reduction in microbial growth measured after 18 hrs by CLSI based broth microdilution method; assay type: functional; summary of the method: as §1
[31] = test system: Staphylococcus aureus; assay: Bactericidal activity against Staphylococcus aureus ATCC 25923 assessed as reduction in microbial growth measured after 18 hrs by CLSI based broth microdilution method; assay type: functional; summary of the method: as §2
[32] = test system: Zika virus; assay: microbe, parasite or virus in culture; conditions: Vero C1008, 72 h
[33] = biological target: Phosphatidylinositol 4-kinase beta (Homo sapiens, UniProt Q9UBF8); assay: Inhibition of recombinant full length his tagged PI4KB (unknown origin) incubated for 10 mins in presence of ATP by ADP-glo kinase assay
Sequence of Phosphatidylinositol 4-kinase beta (Q9UBF8 whole entry): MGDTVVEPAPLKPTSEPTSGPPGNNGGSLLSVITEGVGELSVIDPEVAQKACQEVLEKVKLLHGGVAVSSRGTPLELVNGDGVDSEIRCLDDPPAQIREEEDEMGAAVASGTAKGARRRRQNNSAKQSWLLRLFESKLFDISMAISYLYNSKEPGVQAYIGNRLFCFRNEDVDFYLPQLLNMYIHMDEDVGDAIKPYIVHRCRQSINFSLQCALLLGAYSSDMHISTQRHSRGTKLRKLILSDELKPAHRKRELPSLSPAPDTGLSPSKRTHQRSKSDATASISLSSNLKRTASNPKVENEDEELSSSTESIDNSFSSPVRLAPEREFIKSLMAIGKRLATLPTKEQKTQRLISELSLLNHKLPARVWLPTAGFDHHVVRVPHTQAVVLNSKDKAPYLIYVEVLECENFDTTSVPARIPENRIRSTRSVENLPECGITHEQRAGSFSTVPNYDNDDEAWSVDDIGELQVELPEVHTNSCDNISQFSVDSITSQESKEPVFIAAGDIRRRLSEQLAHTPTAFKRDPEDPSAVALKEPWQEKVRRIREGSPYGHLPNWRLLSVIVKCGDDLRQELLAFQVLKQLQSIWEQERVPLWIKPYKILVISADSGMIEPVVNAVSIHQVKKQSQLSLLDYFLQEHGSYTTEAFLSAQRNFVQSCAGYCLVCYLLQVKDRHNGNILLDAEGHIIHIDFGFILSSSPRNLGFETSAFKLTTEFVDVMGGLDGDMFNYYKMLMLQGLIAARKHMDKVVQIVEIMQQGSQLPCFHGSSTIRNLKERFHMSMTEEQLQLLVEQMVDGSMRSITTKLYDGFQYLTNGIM

[34] = test system: rhinovirus A16; conditions: hela
[35] = test system: enterovirus D68; conditions: hela

| SMILES | IC50 [2] [µM] | MIC [7] [µg/mL] | IC50 [9] | MIC [14] [µg/mL] | IC50 [16] [µM] | MIC [19] [µg/mL] | MIC [25] [µg/mL] | IC50 [33] | MAC [6] [µg/mL] | MAC [10] [µg/mL] | MAC [13] [µg/mL] | MAC [18] [µg/mL] | CC50 [26] [µM] | CC50 [27] [µM] | also measured |
| --- | --- | --- | --- | --- | --- | --- | --- | --- | --- | --- | --- | --- | --- | --- | --- |
| CC(C)(C)C(=O)Nc1nc(C(F)(F)F)c(-c2csc(Nc3cc(C(=O)O)cc(C(F)(F)F)c3)n2)s1 | 9.52 | 16 | Not Active | 16 | 4.18 | 4 | 32 |  | >64 | >64 | >64 | >64 | > 50 | > 50 | MIC [1]: 16 µg/mL; MBC [3]: > 64 µg/mL; MBC [4]: > 64 µg/mL; MBC [5]: 16 µg/mL; MBC [8]: > 64 µg/mL; MIC [11]: 16 µg/mL; MIC [12]: 16 µg/mL; MIC [15]: 16 µg/mL; MIC [17]: 8 µg/mL; MBC [20]: 4 µg/mL; MBC [21]: > 64 µg/mL; MBC [22]: > 32 µg/mL; MIC [23]: 16 µg/mL; MBC [24]: 64 µg/mL; MBC [28]: > 64 µg/mL; MBC [29]: > 64 µg/mL; MIC [30]: 32 µg/mL; MBC [31]: < 32 µg/mL |
| O=C(O)c1cc(Nc2nc(-c3sc(NC(=O)c4ccccc4)nc3C(F)(F)F)cs2)cc(C(=O)O)c1 |  | > 32 | Not Active | > 32 |  | > 32 | > 32 | Not Active | >64 | >64 | >64 | >64 | > 50 | > 50 | IC50 [34]: Not Active; IC50 [35]: Not Active |
| CC(C)(C)C(=O)Nc1nc(C(F)(F)F)c(-c2csc(Nc3ccc(O)c(C(=O)O)c3)n2)s1 | 9.77 | > 32 | Not Active | 32 | 10 | 16 | > 32 |  | >64 | >64 | >64 | >64 | > 50 | > 50 | MBC [5]: > 32 µg/mL; MBC [20]: > 32 µg/mL |

Second part, led by results:

| IC50 [2] [µM] | MIC [7] [µg/mL] | IC50 [9] | MIC [14] [µg/mL] | IC50 [16] [µM] | MIC [19] [µg/mL] | MIC [25] [µg/mL] | IC50 [33] | SMILES | MAC [6] [µg/mL] | MAC [10] [µg/mL] | MAC [13] [µg/mL] | MAC [18] [µg/mL] | CC50 [26] [µM] | CC50 [27] [µM] | also measured |
| --- | --- | --- | --- | --- | --- | --- | --- | --- | --- | --- | --- | --- | --- | --- | --- |
| 0.25 | > 32 |  | > 32 | 2.01 | > 32 | > 32 | Not Active | COC(=O)c1cc(Nc2nc(-c3sc(NC(=O)C(C)(C)C)nc3C(F)(F)F)cs2)cc(C(F)(F)F)c1 | >64 | >64 | >64 | >64 | 47.3 | > 50 | IC50 [32]: 6.13 µM |
|  | > 32 | Not Active | > 32 | 12.3 | > 32 | > 32 | Not Active | CC(C)(C)C(=O)Nc1nc(C(F)(F)F)c(-c2csc(Nc3cc(C(=O)O)cc(C(=O)O)c3)n2)s1 | >64 | >64 | >64 | >64 | > 50 | > 50 | IC50 [34]: Not Active |
| 2.44 | > 32 | Not Active | > 32 |  | > 32 | > 32 | Not Active | COC(=O)c1cc(Nc2nc(-c3sc(NC(=O)c4ccccc4)nc3C(F)(F)F)cs2)cc(C(F)(F)F)c1 | >64 | >64 | >64 | >64 | 22.9 | > 50 | IC50 [35]: Not Active |
| 10.4 | > 32 |  | > 32 | 5.74 | > 32 | > 32 | Not Active | CC(C)(C)C(=O)Nc1nc(C(F)(F)F)c(-c2c[nH]c(Nc3cccc(C(F)(F)F)c3)n2)s1 | >64 | >64 | 32 | 16 | > 50 | > 50 | IC50 [32]: 8.52 µM |
